Assay outcomes: PubChem, The Scripps Research Institute Molecular Screening Center
Sampled rows, rich in hits. Any-hit rate of the full collection: about 3.3%.
SIAE inh = human SIAE inhibitors, primary screen, biochemical, fluorescence polarization, FP-Rh probe, 1536-well HTS. Sialate O-acetylesterase (Homo sapiens), Q9HAT2. SIAE FP-Rh probe binding. inhibition, % at 9.66 µM. 0.69% of 370,000 active. AID 1053197, 2014;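 active = inhibition above a cutoff: mean of compounds within the control limits plus 3 SD of those, cut at about 17% in these data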;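 note: 0% = plate median of compound wells and 100% = probe without SIAE protein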
Target sequence (Q9HAT2 whole entry, looked up): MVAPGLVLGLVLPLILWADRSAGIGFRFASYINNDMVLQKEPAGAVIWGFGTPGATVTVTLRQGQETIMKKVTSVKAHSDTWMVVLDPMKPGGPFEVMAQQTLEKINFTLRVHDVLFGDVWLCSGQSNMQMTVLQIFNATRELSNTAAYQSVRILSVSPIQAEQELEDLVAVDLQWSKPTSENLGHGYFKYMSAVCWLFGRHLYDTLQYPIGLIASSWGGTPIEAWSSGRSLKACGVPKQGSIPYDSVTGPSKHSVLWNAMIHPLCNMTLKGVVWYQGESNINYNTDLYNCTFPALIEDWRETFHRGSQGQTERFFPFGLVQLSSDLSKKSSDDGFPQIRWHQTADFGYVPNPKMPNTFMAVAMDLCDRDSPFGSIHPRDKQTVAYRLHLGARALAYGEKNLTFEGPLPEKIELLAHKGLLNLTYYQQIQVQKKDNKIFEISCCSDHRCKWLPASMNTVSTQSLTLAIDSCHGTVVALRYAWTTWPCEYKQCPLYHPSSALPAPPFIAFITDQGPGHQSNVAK
HTRA1 inhibitor = HTRA1 serine protease inhibitors, primary screen, biochemical, fluorescence polarization, HTS; inhibition, % at 5.96 µM; recombinant HTRA1, FP-rhodamine activity-based probe; Q92743; 0.5% of 340,000 active; in the data active = inhibition above about 36%;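 note: 0% = enzyme with DMSO and 100% = wells lacking enzyme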
rCAG RNA binder = binders of r(CAG) RNA repeats, primary screen, biochemical, fluorescence; r(CAG) RNA repeat, TO-PRO-1 dye displacement fluorescence; inhibition, % at 3 µM; 1.3% of 370,000 active; AID 651821, 2012;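 active = inhibition above the plate cutoff, the mean of all test compounds on that plate plus 3 SD, cut at about 35% in these data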;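 note: 0% = DMSO alone and 100% = 100 µM mitoxantrone as full dye displacement; higher means more dye released from RNA so lower well fluorescence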
mABHD4 FP = ABHD4 inhibitors, primary screen, biochemical, fluorescence polarization, mouse; inhibition, % at 8.92 µM; (Lyso)-N-acylphosphatidylethanolamine lipase (Mus musculus), Q8VD66; 0.54% of 370,000 active; purified mABHD4, FP-Rh probe fluorescence polarization; AID 720543, 2013;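 active = inhibition exceeding the mean over every tested compound plus 3 SD, cut at about 30% in these data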;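 note: 0% = plate median of compound wells and 100% = S159A mutant with DMSO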
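Assay system: Wild-type mouse ABHD4 protein | Medium: HEPES pH 7.0 buffer, 150 mM NaCl, 0.01% Pluronic F-127 | Incubation: Enzyme–compound pre-incubation 45 min, then probe 60 min, both 25 °C | Technique: Fluorescence polarization with parallel and perpendicular emission, 525/598 nm | Evaluation: % inhibition of FP-Rh probe binding versus controls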
PRMT1 FP inh = PRMT1 methyltransferase inhibitors, primary screen, biochemical, fluorescence polarization. Protein arginine N-methyltransferase 1 (Homo sapiens), Q99873. 1.3% of 370,000 active. recombinant PRMT1, activity-based probe fluorescence polarization. inhibition, % at 2.79 µM;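 active = inhibition above about 21% made by adding two undisclosed values, limit read from the data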
ABHD4 confirm = ABHD4 inhibitors, retest, confirmation, biochemical, fluorescence polarization, mouse. shares compounds with mABHD4 FP. purified mABHD4, FP-Rh probe fluorescence polarization. inhibition, % at 8.92 µM. 55% of 1,800 active. AID 720658, 2013;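 active = mean inhibition across replicates above the hit cutoff set in the primary screen, cut at about 30% in these data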;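 note: 0% = wild-type ABHD4 with DMSO and 100% = catalytically dead S159A mutant with DMSO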
* = called active by the depositor; . = not tested or not shown; ! = not confirmed by another sample.

SMILES	SIAE inh	HTRA1 inhibitor	rCAG RNA binder	mABHD4 FP	PRMT1 FP inh	ABHD4 confirm
COC(=O)[C@]12C[C@H](CC(=O)NCc3ccccc3)C(=O)N(Cc3ccc(Cl)cc3Cl)C1=C[C@H](C(C)C)O[C@@H]2C1CC1	-0.9	.	6.3	-8.8	1.9	.
COc1ccc(N2CCN(C(=O)Cn3cncn3)CC2)cc1	6.4	1.0	-1.6	36.6*	-0.7	2.5
CCCCCCSc1cc(-c2nc3cc(C)ccn3c2NCCCC)ccc1OC	12.3	-4.0	0.7	36.8*!	0.2	56.5*
Cc1cc(Nc2cccc(F)c2)cc(=O)n1-c1cccc(F)c1	1.7	.	2.8	3.2	-2.6	.
O=C(CCN1C(=O)C2C3C=CC(C3)C2C1=O)NC1CCCCC1 (stereo not drawn)	-2.0	-3.0	0.3	88.1*	2.4	0.1
O=S(=O)(N=C1C=CC(=NS(=O)(=O)c2ccccc2)c2ccccc21)c1ccccc1	3.5	-2.1	32.0	63.8*	16.6	76.2*
CCOc1cc(N2CCOCC2)c(OCC)cc1NC(=O)CN1CCc2ccccc2C1	6.4	4.8	-2.3	30.9*	9.3	15.1
Cc1ccc(Nc2nc(NCc3ccco3)c3ccccc3n2)cc1	12.3	-37.1	17.1	36.1*	2.7	41.0*
Cc1oc2ccc(O)cc2c1C(=O)c1ccc([N+](=O)[O-])cc1	2.9	-2.4	0.7	7.6	1.7	.
Nc1[nH]c(C(=O)c2ccccc2)c(-c2cccc3ccccc23)c1C(=O)NCc1ccc(Cl)cc1Cl	5.2	.	10.3	0.6	-0.7	.
CCOC(=O)CC(c1ccc(N)cc1)n1c(C)ccc1C (stereo not drawn)	13.0	4.4	3.8	6.2	1.3	.
CCc1cc(-c2ccc3c(c2)COc2c4ccccc4nn2-3)on1	-3.4	-21.8	15.5	31.6*	10.5	-7.3
COc1ccc2c(c1)Sc1ccc(Cl)cc1N2	2.4	.	.	33.9*	12.3	34.4*
O=c1cc(CSc2nnnn2-c2ccccc2)[nH]c2[nH]n(-c3ccccc3)c(=O)c12	9.1	22.4	30.9	32.2*	10.8	4.7
Cc1cccc(N(CC(=O)NCc2ccc3c(c2)OCO3)C(=O)CCC(=O)Nc2ccccn2)c1	3.3	3.0	-10.2	39.9*	-1.0	-6.6
CCCOc1ccc(Cc2c(Cl)nc(SC)nc2N(C)C)cc1	-2.2	-7.1	-1.8	-1.8	-0.1	.
N#C/C(C(N)=O)=c1/ccc2c(c1)N1C3=C(CCCC3)CC3CCCCC31N=2 (stereo not drawn)	5.7	.	4.5	49.2*	1.0	49.3*
Cc1cc2nc(/C=C/c3nc4cc(C)c(C)cc4[nH]3)[nH]c2cc1C	-3.7	-0.1	2.1	-0.9	-0.6	.
C/C(O)=C\c1nc2ccccc2oc1=O	-0.9	10.0	2.9	37.4*	7.4	-3.5
CCN(CC)C(=O)CSc1nnc([C@@H](N)Cc2ccccc2)o1	2.0	4.4	-0.8	-3.0	3.8	.
CN(C)C1(CN=Cc2cc(Cl)cc([N+](=O)[O-])c2O)CCCCC1	7.5	33.9	33.8	36.4*	12.2	44.9*
Cc1cc2cc(CNC(=O)c3ccc(S(=O)(=O)N4CCCC4)cc3)ccc2n1C	25.9*	24.7	18.6	38.8*	3.4	11.1
CCOc1cc(CNc2ccc(S(N)(=O)=O)cc2)cc(Cl)c1OC	6.6	4.6	2.4	-1.7	-1.4	.
Cc1ccc(Cn2cc(COC(=O)NCC(C)C)nn2)cc1	-3.7	.	0.3	-1.4	-6.8	.
Cc1ccc(S(=O)(=O)NC2=C(N3CCN(c4ccccc4F)CC3)C(=O)c3ccccc3C2=O)cc1	5.8	8.2	12.0	22.1	3.9	.
CSc1nnc(-c2ccco2)c(-c2ccco2)n1	14.2	20.2	22.6	39.9*	59.3*	46.2*
CCCc1cc(=O)[nH]c2nnc(SCC(=O)NC3CCCC3)n12	5.3	0.7	-2.6	-4.2	-2.6	.
